Assay results published in ChEMBL document CHEMBL5357076, “Structure-ATPase Activity Relationship of Rhodamine Derivatives as Potent Inhibitors of P-Glycoprotein CmABCB1” (ACS Med Chem Lett, 2024).
pKi: −log10 of the molar value. Active and inactive are the calls of the source. The rule behind the calls is not given here.

Legend:
Cyanidioschyzon merolae [1] = assay: Binding affinity to Cyanidioschyzon merolae ABCB1 assessed as Km
Outline: (§1)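 Purified wild-type CmABCB1 in β-DDM micelles; ATPase activity measured against rhodamine concentration with 5 mM ATP in 50 mM Tris–HCl (pH 7.5 at 37 °C), 150 mM NaCl, 0.05% (w/v) β-DDM, 37 °C, 30 min. Bell-shaped activity curve fitted to a modified Michaelis–Menten equation giving Km (stimulation) and Ki (substrate inhibition); means ± SD, n = 3.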

[2] = Inhibition of Cyanidioschyzon merolae ABCB1 ATPase activity assessed as inhibition constant by colorimetric analysis; outline: as §1
Saccharomyces cerevisiae [3] = assay: Antimicrobial activity against Saccharomyces cerevisiae expressing AD1-8u- cells assessed as growth inhibition upto 30 uM incubated for 15 to 17 hrs; assay type: functional, organism-based; settings: time 15-17 hrs
Outline: (§2)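 S. cerevisiae AD1-8u cells expressing wild-type CmABCB1, alongside mock-transfected AD1-8u cells, grown in YPD medium with a range of drug concentrations at 30 °C for 15–17 h; growth compared between strains; means ± SD, n = 3.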

Saccharomyces cerevisiae [4] = assay: Antimicrobial activity against Saccharomyces cerevisiae expressing AD1-8u- cells assessed as growth inhibition at 1 uM incubated for 15 to 17 hrs; assay type: functional, organism-based; settings: time 15-17 hrs; outline: as §2
Cyanidioschyzon merolae [5] = assay: Potency index, ratio of test compound Km to Rhodamine 6G Km for binding affinity to Cyanidioschyzon merolae ABCB1 assessed as Km
Cyanidioschyzon merolae [6] = assay: Potency index, ratio of test compound Ki to Rhodamine 6G Ki for inhibition of Cyanidioschyzon merolae ABCB1 ATPase activity assessed as inhibition constant by colorimetric analysis
Cyanidioschyzon merolae [7] = assay: Substrate activity at Cyanidioschyzon merolae ABCB1 4WY/M391W mutant assessed as tryptophan quenching ratio by measuring inner chamber entry by fluorescence based analysis
Outline: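 Purified CmABCB1 4WY/M391W mutant (four of six native Trp removed, Trp introduced at 391), 13 μg/mL in 20 mM Tris–HCl (pH 7.5 at 25 °C), 150 mM NaCl, 0.05% (w/v) β-DDM, titrated with compound (0–1.0 μM) at 25 °C; excitation 290 nm, quenching ratio of emission at 340 nm.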

Row | Km (Cyanidioschyzon merolae [1]) [µM] | pKi [2] | Structure (SMILES) | further results
1 | 0.77 | 5.02 | O=C(OCc1ccc2ccccc2c1)c1ccccc1C1=c2cc3c(cc2Oc2cc4c(cc21)CCCN4)=NCCC3 | –
2 | 0.58 | 5.09 | COc1cccc(COC(=O)c2ccccc2C2=c3cc4c(cc3Oc3cc5c(cc32)CCCN5)=NCCC4)c1 | –
3 | 4.6 | 3.25 | CCCCOC(=O)c1ccccc1-c1c2cc(C)/c(=N\CC)cc-2oc2cc(NCC)c(C)cc12 | –
4 | 0.55 | 4.92 | O=C(OCc1cccc([N+](=O)[O-])c1)c1ccccc1C1=c2cc3c(cc2Oc2cc4c(cc21)CCCN4)=NCCC3 | –
5 | 0.31 | 4.51 | COc1cc(COC(=O)c2ccccc2C2=c3cc4c(cc3Oc3cc5c(cc32)CCCN5)=NCCC4)cc(OC)c1 | –
6 | 0.73 | 5.04 | COc1ccc(COC(=O)c2ccccc2C2=c3cc4c(cc3Oc3cc5c(cc32)CCCN5)=NCCC4)cc1 | –
7 | 2.9 | 3.16 | CC/N=c1/cc2oc3cc(NCC)c(C)cc3c(-c3ccccc3C(=O)OCC)c-2cc1C | Activity (Saccharomyces cerevisiae [3]): inactive; Activity (Saccharomyces cerevisiae [4]): Active
8 | 0.5 | 5.09 | COc1ccccc1COC(=O)c1ccccc1C1=c2cc3c(cc2Oc2cc4c(cc21)CCCN4)=NCCC3 | –

More lines, now with the values behind:

Row | Structure (SMILES) | Km (Cyanidioschyzon merolae [1]) [µM] | pKi [2] | further results
9 | O=C(OCc1cccc(C(F)(F)F)c1)c1ccccc1C1=c2cc3c(cc2Oc2cc4c(cc21)CCCN4)=NCCC3 | 0.44 | 4.74 | –
10 | CCCC/N=c1/cc2oc3cc(NCCCC)c(C)cc3c(-c3ccccc3C(=O)OCCCC)c-2cc1C | 3.2 | 3.80 | –
11 | O=C(OCc1ccccc1C(F)(F)F)c1ccccc1C1=c2cc3c(cc2Oc2cc4c(cc21)CCCN4)=NCCC3 | 3.9 | 5.92 | –
12 | CCCCOC(=O)c1ccccc1C1=c2cc3c4c(c2Oc2c1cc1c5c2CCCN5CCC1)CCC[N+]=4CCC3 | 1.5 | 4.37 | –
13 | CCCCOC(=O)c1ccccc1-c1c2cc(C)c(=[N+]3CCCC3)cc-2oc2cc(N3CCCC3)c(C)cc12 | 1.1 | 3.96 | –
14 | O=C(OCCc1ccccc1)c1ccccc1C1=c2cc3c(cc2Oc2cc4c(cc21)CCCN4)=NCCC3 | 1.4 | 5.09 | –
15 | Cc1cccc(COC(=O)c2ccccc2C2=c3cc4c(cc3Oc3cc5c(cc32)CCCN5)=NCCC4)c1 | 0.56 | 5.08 | –
16 | O=C(OCc1ccccc1)c1ccccc1C1=c2cc3c(cc2Oc2cc4c(cc21)CCCN4)=NCCC3 | 0.81 | 5.05 | –
17 | CCCCOC(=O)c1ccccc1C1=c2cc3c(cc2Oc2cc4c(cc21)CCCN4)=NCCC3 | 1.7 | 4.85 | –
18 | O=C(OCc1cc(C(F)(F)F)cc(C(F)(F)F)c1)c1ccccc1C1=c2cc3c(cc2Oc2cc4c(cc21)CCCN4)=NCCC3 | 2.3 | 5.20 | –
19 | CN(C)c1cccc(COC(=O)c2ccccc2C2=c3cc4c(cc3Oc3cc5c(cc32)CCCN5)=NCCC4)c1 | 0.52 | 5.00 | –
20 | COc1cccc(OC)c1COC(=O)c1ccccc1C1=c2cc3c(cc2Oc2cc4c(cc21)CCCN4)=NCCC3 | 0.55 | 5.24 | Ratio (Cyanidioschyzon merolae [5]): 5; Ratio Ki (Cyanidioschyzon merolae [6]): 120; Activity (Cyanidioschyzon merolae [7]): 30%
